Experimental data from ChEMBL document CHEMBL4406859, “Antitumor and antiviral activities of 4-substituted 1,2,3-triazolyl-2,3-dibenzyl-L-ascorbic acid derivatives” (Eur J Med Chem, 2019).
Activity calls are given as the source filed them. The rule behind the calls is not given here.

Key:
A549 = test: Antiproliferative activity against human A549 cells assessed as reduction in cell viability incubated for 72 hrs by MTT assay; format: functional, cell-based; conditions: A549, 72 h
Method in brief: (§1)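 Cells (ATCC) grown in DMEM with 10 FBS, penicillin/streptomycin, 2 mM glutamine, 37 °C, 5 CO2. 5000 cells/well seeded; after 24 h, freshly prepared dilutions at five concentrations (0.01–100 μM) added for 72 h. MTT read-out; absorbance converted to percentage growth by NIH formulas. Two experiments in quadruplicate; IC50 by linear regression.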

CFPAC-1 = test: Antiproliferative activity against human CFPAC-1 cells assessed as reduction in cell viability incubated for 72 hrs by MTT assay; format: functional, cell-based; conditions: Homo sapiens, CFPAC-1, 72 h; read-out: IC50; method in brief: as §1
HCT-116 = test: Antiproliferative activity against human HCT116cells assessed as reduction in cell viability incubated for 72 hrs by MTT assay; format: functional, cell-based; conditions: HCT-116, 72 h; method in brief: as §1
HeLa = test: Antiproliferative activity against human HeLa cells assessed as reduction in cell viability incubated for 72 hrs by MTT assay; format: functional, cell-based; method in brief: as §1
HepG2 = test: Antiproliferative activity against human HepG2 cells assessed as reduction in cell viability incubated for 72 hrs by MTT assay; format: functional, cell-based; conditions: HepG2, 72 h; method in brief: as §1
MCF7 [1] = test: Antiproliferative activity against human MCF7 cells assessed as reduction in cell viability incubated for 72 hrs by MTT assay; format: functional, cell-based; conditions: MCF7, 72 h; method in brief: as §1
SW-620 = test: Antiproliferative activity against human SW620 cells assessed as reduction in cell viability incubated for 72 hrs by MTT assay; format: functional, cell-based; conditions: SW-620, 72 h; method in brief: as §1
HFF = test: Cytotoxicity against human HFF cells assessed as reduction in cell viability incubated for 72 hrs by MTT assay; format: cell-based; method in brief: as §1
Influenza A virus [2] = test: Antiviral activity against Influenza A virus (A/Ned/378/05(H1N1)) infected in dog MDCK cells assessed as reduction in virus-induced cytopathogenicity incubated for 7 days by microscopic analysis; format: functional, organism-based
Influenza A virus H3N2 [3] = test: Antiviral activity against Influenza A virus (A/HK/7/87(H3N2)) infected in dog MDCK cells assessed as reduction in virus-induced cytopathogenicity incubated for 7 days by microscopic analysis; format: functional, organism-based; conditions: A/Hong Kong/7/1987(H3N2); for EC50: 168 h
Influenza B virus [4] = test: Antiviral activity against Influenza B virus (B/Ned/537/05) infected in dog MDCK cells assessed as reduction in virus-induced cytopathogenicity incubated for 7 days by microscopic analysis; format: functional, organism-based; conditions: for EC50: 168 h
Influenza A virus [5] = test: Antiviral activity against Influenza A virus (A/Ned/378/05(H1N1)) infected in dog MDCK cells assessed as reduction in virus-induced cytopathogenicity incubated for 7 days by MTS assay; format: functional, organism-based; conditions: for EC50: Influenza A virus, A/Ned/378/05(H1N1), MDCK, 168 h
Influenza A virus H3N2 [6] = test: Antiviral activity against Influenza A virus (A/HK/7/87(H3N2)) infected in dog MDCK cells assessed as reduction in virus-induced cytopathogenicity incubated for 7 days by MTS assay; format: functional, organism-based; conditions: A/Hong Kong/7/1987(H3N2); for EC50: 168 h
Influenza B virus [7] = test: Antiviral activity against Influenza B virus (B/Ned/537/05) infected in dog MDCK cells assessed as reduction in virus-induced cytopathogenicity incubated for 7 days by MTS assay; format: functional, organism-based; conditions: for EC50: 168 h
[8] = Cytotoxicity against dog MDCK cells assessed as minimum cytotoxic concentration by observing alteration in cell morphology incubated for 3 days by microscopic analysis; format: cell-based, Canis lupus familiaris
MDCK = test: (§2) Cytotoxicity against dog MDCK cells assessed as reduction in cell viability incubated for 3 days by coulter counter method; format: cell-based, Canis lupus familiaris; conditions: mdck, 72 h
[9] = Cytotoxicity against human HELF cells assessed as minimum cytotoxic concentration by observing alteration in cell morphology incubated for 3 days by microscopic analysis; format: cell-based; conditions: HELF cells
Method in brief: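 Read-out is the minimum cytotoxic concentration (MCC): the lowest compound concentration giving a microscopically detectable change in cell morphology. Measured on confluent human embryonic lung (HEL) fibroblast cultures exposed to a range of compound concentrations.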

[10] = as §2; format: cell-based, Canis lupus familiaris; conditions: MDCK cells
MCF7 [11] = test: Induction of apoptosis in human MCF7 cells assessed as early apoptotic cells at 2 times of cytotoxic IC50 incubated for 24 hrs by annexin V staining based inverted phase contrast fluorescence microscopy (reference value: 0 %); format: functional
MCF7 [12] = test: Induction of apoptosis in human MCF7 cells assessed as late apoptotic cells at 2 times of cytotoxic IC50 incubated for 24 hrs by annexin V staining based inverted phase contrast fluorescence microscopy (reference value: […]); format: functional
MCF7 [13] = test: Induction of apoptosis in human MCF7 cells assessed as necrotic cells at 2 times of cytotoxic IC50 incubated for 24 hrs by annexin V staining based inverted phase contrast fluorescence microscopy (reference value: 0 %); format: functional
MCF7 [14] = test: Induction of apoptosis in human MCF7 cells assessed as early apoptotic cells at 2 times of cytotoxic IC50 incubated for 48 hrs by annexin V staining based inverted phase contrast fluorescence microscopy (reference value: 0 %); format: functional
MCF7 [15] = test: Induction of apoptosis in human MCF7 cells assessed as late apoptotic cells at 2 times of cytotoxic IC50 incubated for 48 hrs by annexin V staining based inverted phase contrast fluorescence microscopy (reference value: 10.60 %); format: functional
MCF7 [16] = test: Induction of apoptosis in human MCF7 cells assessed as necrotic cells at 2 times of cytotoxic IC50 incubated for 24 hrs by annexin V staining based inverted phase contrast fluorescence microscopy (reference value: 0.84 %); format: functional
MCF7 [17] = test: Upregulation of HIF1alpha in human MCF7 cells at cytotoxic IC50 incubated for 24 and 48 hrs by Western blot analysis; format: functional, cell-based
MCF7 [18] = test: Downregulation of NOS2 in human MCF7 cells at cytotoxic IC50 incubated for 24 and 48 hrs by Western blot analysis; format: functional, cell-based
Cytomegalovirus [19] = test: Antiviral activity against Cytomegalovirus AD169 infected in human HELF cells assessed as reduction in virus-induced cytopathogenicity incubated for 7 days by Giemsa staining based microscopic analysis; format: functional, organism-based; conditions: Human betaherpesvirus 5, AD169, HELF, 168 h
Method in brief: (§3)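 Confluent HEL fibroblasts infected with CMV (Davis or AD-169) at 100 PFU/well for 2 h. Residual virus removed, then medium with graded compound concentrations added (duplicate). Incubated 7 days at 37 °C. Cytopathogenicity scored microscopically after ethanol fixation and Giemsa staining. EC50 read from plots of % cytopathogenicity versus concentration.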

Cytomegalovirus [20] = test: Antiviral activity against Cytomegalovirus Davis infected in human HELF cells assessed as reduction in virus-induced cytopathogenicity incubated for 7 days by Giemsa staining based microscopic analysis; format: functional, organism-based; conditions: Human betaherpesvirus 5, Davis, 168 h; method in brief: as §3
Human alphaherpesvirus 3 [21] = test: Antiviral activity against thymidine kinase deficient Varicella zoster virus infected in human HELF cells assessed as reduction in virus-induced cytopathogenicity incubated for 7 days by Giemsa staining based microscopic analysis; format: functional, organism-based; conditions: Human alphaherpesvirus 3, HELF, 168 h
Human alphaherpesvirus 3 [22] = test: Antiviral activity against thymidine kinase positive Varicella zoster virus infected in human HELF cells assessed as reduction in virus-induced cytopathogenicity incubated for 7 days by Giemsa staining based microscopic analysis; format: functional, organism-based; conditions: Human alphaherpesvirus 3, HELF, 168 h
Human alphaherpesvirus 1 [23] = test: Antiviral activity against Herpes simplex virus 1 KOS infected in human HELF cells assessed as reduction in virus-induced cytopathogenicity incubated for 7 days by microscopic analysis; format: functional, organism-based; conditions: strain KOS
Human alphaherpesvirus 2 = test: Antiviral activity against Herpes simplex virus 2 G infected in human HELF cells assessed as reduction in virus-induced cytopathogenicity incubated for 7 days by microscopic analysis; format: functional, organism-based
Human alphaherpesvirus 1 [24] = test: Antiviral activity against Herpes simplex virus 1 TK-KOS-ACV infected in human HELF cells assessed as reduction in virus-induced cytopathogenicity incubated for 7 days by microscopic analysis; format: functional, organism-based
Human adenovirus 2 = test: Antiviral activity against Human adenovirus 2 infected in human HELF cells assessed as reduction in virus-induced cytopathogenicity incubated for 7 days by microscopic analysis; format: functional, organism-based
Human coronavirus 229E = test: Antiviral activity against Human coronavirus 229E infected in human HELF cells assessed as reduction in virus-induced cytopathogenicity incubated for 7 days by microscopic analysis; format: functional, organism-based
Coxsackievirus B4 = test: Antiviral activity against Human coxsackievirus B4 infected in vero cells assessed as reduction in virus-induced cytopathogenicity incubated for 7 days by microscopic analysis; format: functional, organism-based
Reovirus sp. = test: Antiviral activity against Reovirus infected in vero cells assessed as reduction in virus-induced cytopathogenicity incubated for 7 days by microscopic analysis; format: functional, organism-based
Sindbis virus = test: Antiviral activity against Sindbis virus infected in vero cells assessed as reduction in virus-induced cytopathogenicity incubated for 7 days by microscopic analysis; format: functional, organism-based

O=C1O[C@H]([C@@H](O)Cn2ccnn2)C(OCc2ccccc2)=C1OCc1ccccc1
IC50 (A549): > 100 µM
IC50 (CFPAC-1): > 100 µM
IC50 (HCT-116): > 100 µM
IC50 (HeLa): > 100 µM
IC50 (HepG2): > 100 µM
IC50 (MCF7 [1]): > 100 µM
IC50 (SW-620): > 100 µM
IC50 (HFF): 0.61 µM
EC50 (Influenza A virus [2]; Influenza A virus, A/Ned/378/05(H1N1), MDCK, 168 h): 75 µM
EC50 (Influenza A virus H3N2 [3]): 45 µM
EC50 (Influenza B virus [4]): > 100 µM
EC50 (Influenza A virus [5]): 35.1 µM
EC50 (Influenza A virus H3N2 [6]): 53.9 µM
EC50 (Influenza B virus [7]): > 100 µM
MCC at 72 h [8]: > 100 µM
CC50 (MDCK): > 100 µM

NC(=O)c1ncn([C@@H]2O[C@H](CO)[C@@H](O)[C@H]2O)n1 [RIBAVIRIN]
MCC at 72 h [9]: > 250 µM
EC50 (Influenza A virus [2]): 8.9 µM
EC50 (Influenza A virus H3N2 [3]): 2.3 µM
EC50 (Influenza B virus [4]): 5.6 µM
EC50 (Influenza A virus [5]): 18.2 µM
EC50 (Influenza A virus H3N2 [6]): 1.4 µM
EC50 (Influenza B virus [7]): 4.6 µM
MCC at 72 h [8]: > 100 µM
CC50 at 72 h [10]: > 100 µM

CCCCCCCCCCc1cn(C[C@H](O)[C@H]2OC(=O)C(OCc3ccccc3)=C2OCc2ccccc2)nn1
IC50 (A549): 6.75 µM
IC50 (CFPAC-1): 40.3 µM
IC50 (HCT-116): 28.8 µM
IC50 (HeLa): 22.9 µM
IC50 (HepG2): 12.2 µM
IC50 (MCF7 [1]): 0.08 µM
IC50 (SW-620): 45.1 µM
IC50 (HFF): > 100 µM
Activity (MCF7 [11]): 0%
Activity (MCF7 [12]): 1.68%
Activity (MCF7 [13]): 11.36%
Activity (MCF7 [14]): 13.4%
Activity (MCF7 [15]): 35.3%
Activity (MCF7 [16]): 8.76%
Activity (MCF7 [17]): Active
Activity (MCF7 [18]): Active
EC50 (Cytomegalovirus [19]): > 4 µM
EC50 (Cytomegalovirus [20]): > 4 µM
EC50 (Human alphaherpesvirus 3 [21]): 10.7 µM
EC50 (Human alphaherpesvirus 3 [22]): 7.76 µM
MCC at 72 h [9]: 20 µM
Activity (Influenza A virus [2]): inactive
Activity (Influenza A virus H3N2 [3]): inactive
Activity (Influenza B virus [4]): inactive
Activity (Influenza A virus [5]): inactive
Activity (Influenza A virus H3N2 [6]): inactive
Activity (Influenza B virus [7]): inactive
Activity (Human alphaherpesvirus 1 [23]): inactive
Activity (Human alphaherpesvirus 2): inactive
Activity (Human alphaherpesvirus 1 [24]): inactive
Activity (Human adenovirus 2): inactive
Activity (Human coronavirus 229E): inactive
Activity (Coxsackievirus B4): inactive
Activity (Reovirus sp.): inactive
Activity (Sindbis virus): inactive
